Test [1] relates to Pseudomonas aeruginosa. As to the kind of experiment: Antibacterial activity against Pseudomonas aeruginosa assessed as growth inhibition at 50 ug/ml after 24 hrs by microplate reader analysis. Format: functional. As to conditions: read-out: GI.
The test system of test [2] is Pseudomonas aeruginosa. As to the kind of experiment: Inhibition of MDH in Pseudomonas aeruginosa biofilm after 48 hrs by UV-spectrophotometry. The method, boiled down: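 MDH in biofilm read as the change in absorbance of the reaction mixture at 340 nm, relative to untreated controls; mean ± standard deviation.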
The subject of test [3] is Pseudomonas aeruginosa. As to the kind of experiment: Antibiofilm activity against Pseudomonas aeruginosa after 24 hrs by microplate reader analysis. Format: functional, organism-based. The essentials: (§1)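 IC50 for growth and biofilm formation found by serial dilution to the concentration giving 50% inhibition.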
For test [4], the system named is Pseudomonas aeruginosa. As to the kind of experiment: Antibiofilm activity against Pseudomonas aeruginosa at 50 ug/ml after 24 hrs by microplate reader analysis. Format: functional.
Test [5] concerns Pseudomonas aeruginosa. As to the kind of experiment: Antibacterial activity against Pseudomonas aeruginosa assessed as growth inhibition after 24 hrs by microplate reader analysis. Format: functional, organism-based. The essentials:
as §1

Test [6] deals with Pseudomonas aeruginosa. As to the kind of experiment: Reduction of extracellular DNA in Pseudomonas aeruginosa biofilm after 48 hrs by UV-spectrophotometry. In kind it is functional, organism-based. The essentials: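 eDNA measured as the change in absorbance of biofilm lysate at 260 nm versus untreated controls; mean ± standard deviation.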

Data on 16 compounds can be found in ChEMBL document CHEMBL3351850, “Synthesis and anti-biofilm activities of dihydro-pyrrol-2-one derivatives on Pseudomonas aeruginosa” (Bioorg Med Chem Lett, 2015).

Converted amounts (≈) assume the structure as drawn.

In the case of `CCOC(=O)C1=C(Nc2ccc(Br)cc2)C(=O)N(c2ccc(Br)cc2)C1C(=O)OCC` (stereo not drawn), the inhibition of growth at 50 µg/mL in test [1] came to 76.8%. In addition, the inhibition entry in test [2] was “Dose-dependent effect”. Also, the 50% inhibitory concentration (IC50) in test [3] was found to be 39 mg/L (≈ 70.6 µM); in test [5] it was 38.4 mg/L (≈ 69.5 µM). This compound also gave an inhibition at 50 µg/mL in test [4] of 65.4%. In test [6], the Activity entry was “Dose-dependent effect”.

For `CCOC(=O)C1=C(Nc2ccc(Cl)cc2)C(=O)N(c2ccc(Cl)cc2)C1C(=O)OCC` (stereo not drawn), the inhibition of growth at 50 µg/mL in test [1] was found to be 68.6%. For the same compound, at 50 µg/mL the inhibition in test [4] was 20.7%. Also, the concentration for half-maximal inhibition (IC50) in test [5] stood at 41.6 mg/L (≈ 89.8 µM).

`CCOC(=O)C1=C(Nc2ccc(C(=O)OCC)cc2)C(=O)N(c2ccc(C(=O)OCC)cc2)C1C(=O)OCC` (stereo not drawn): the inhibition of growth at 50 µg/mL in test [1] came to 44.7%. Further, in test [4], the inhibition at 50 µg/mL amounted to 37.8%.

In the case of `CCOC(=O)C1=C(Nc2cccc(C)c2)C(=O)N(c2cccc(C)c2)C1C(=O)OCC` (stereo not drawn), the inhibition of growth at 50 µg/mL in test [1] was 55.5%. The compound further came in with an inhibition at 50 µg/mL in test [4] of 29.3%. Also, the IC50 in test [5] was 48.4 mg/L (≈ 115 µM).

In the case of `CCOC(=O)C1=C(Nc2ccccc2)C(=O)N(c2ccccc2)C1C(=O)OCC` (stereo not drawn), the inhibition of growth at 50 µg/mL in test [1] was 50.4%. This compound gave an inhibition at 50 µg/mL in test [4] of 35.5%. Also, the IC50 in test [5] was 50 mg/L (≈ 127 µM).

In the case of `CCOC(=O)C1=C(Nc2ccc(CC)cc2)C(=O)N(c2ccc(CC)cc2)C1C(=O)OCC` (stereo not drawn), the inhibition of growth at 50 µg/mL in test [1] is 65.8%. Also, in test [2], the inhibition result is “Dose-dependent effect”. For the same compound, the IC50 amounted to 47.4 mg/L (≈ 105 µM) in test [3] and 42.2 mg/L (≈ 93.7 µM) in test [5]. In test [4], this compound gave an inhibition at 50 µg/mL of 53.2%. The Activity result in test [6] is “Dose-dependent effect”.

`CCOC(=O)C1=C(Nc2ccc(C)cc2)C(=O)N(c2ccc(C)cc2)C1C(=O)OCC` (stereo not drawn): in test [1], the inhibition of growth at 50 µg/mL was 34%. Besides, in test [4], at 50 µg/mL the inhibition was 13.6%.

As for `CCOC(=O)C1=C(Nc2ccc(OC)cc2)C(=O)N(c2ccc(OC)cc2)C1C(=O)OCC` (stereo not drawn), the inhibition of growth at 50 µg/mL in test [1] was found to be 80.8%. For the same compound, the inhibition entry in test [2] was “Dose-dependent effect”. Also, the IC50 in test [3] was 40.2 mg/L (≈ 88.5 µM); in test [5], 34.2 mg/L (≈ 75.3 µM). In test [4], this compound returned an inhibition at 50 µg/mL of 61.4%. Moreover, the Activity result in test [6] was “Dose-dependent effect”.

With `CCOC(=O)C1=C(Nc2ccc(OCC)cc2)C(=O)N(c2ccc(OCC)cc2)C1C(=O)OCC` (stereo not drawn), the inhibition of growth at 50 µg/mL in test [1] worked out at 63.1%. Also, the inhibition result in test [2] is “Dose-dependent effect”. For the same compound, the 50% inhibitory concentration (IC50) came to 48.4 mg/L (≈ 100 µM) in test [3] and 46.6 mg/L (≈ 96.6 µM) in test [5]. In test [4], the inhibition at 50 µg/mL was determined as 53.8%. For the same compound, in test [6], the Activity entry was “Dose-dependent effect”.

Regarding `CCOC(=O)C1=C(Nc2cccc(F)c2)C(=O)N(c2cccc(F)c2)C1C(=O)OCC` (stereo not drawn), the inhibition of growth at 50 µg/mL in test [1] is 20.3%. In test [4], this compound gave an inhibition at 50 µg/mL of 27.5%.

In the case of `CCOC(=O)C1=C(Nc2cc(C)cc(C)c2)C(=O)N(c2cc(C)cc(C)c2)C1C(=O)OCC` (stereo not drawn), in test [1], the inhibition of growth at 50 µg/mL was determined as 32.5%. The compound further displayed an inhibition at 50 µg/mL in test [4] of 28.9%.

Take `CC[C@H]1OC(=O)[C@H](C)[C@@H](O[C@H]2C[C@@](C)(OC)[C@@H](O)[C@H](C)O2)[C@H](C)[C@@H](O[C@@H]2O[C@H](C)C[C@H](N(C)C)[C@H]2O)[C@](C)(O)C[C@@H](C)C(=O)[C@H](C)[C@@H](O)[C@]1(C)O` [ERYTHROMYCIN]: in test [1], the inhibition of growth at 50 µg/mL turned out to be 67.6%. The inhibition entry in test [2] was “Dose-dependent effect”. Besides, the inhibition at 50 µg/mL in test [4] worked out at 45.7%. Moreover, in test [5], the IC50 amounted to 33.2 mg/L (≈ 45.2 µM). For the same compound, in test [6], the Activity entry was “Dose-dependent effect”.

For the compound `CCOC(=O)C1=C(Nc2cccc(Cl)c2)C(=O)N(c2cccc(Cl)c2)C1C(=O)OCC` (stereo not drawn), in test [1], the inhibition of growth at 50 µg/mL stood at 83%. Moreover, in test [2], the inhibition result was “Dose-dependent effect”. In addition, the results for the IC50 in test [3] and in test [5] were 28.8 mg/L (≈ 62.2 µM) and 27.8 mg/L (≈ 60 µM), respectively. This compound also had an inhibition at 50 µg/mL in test [4] of 70.2%. Further, in test [6], the Activity result is “Dose-dependent effect”.

Take `CCOC(=O)C1=C(Nc2cccc(C(=O)OCC)c2)C(=O)N(c2cccc(C(=O)OCC)c2)C1C(=O)OCC` (stereo not drawn): the inhibition of growth at 50 µg/mL in test [1] came to 15.4%. The inhibition at 50 µg/mL in test [4] was 42%.

For `CCOC(=O)C1=C(NC2CC2)C(=O)N(C2CC2)C1C(=O)OCC` (stereo not drawn), the inhibition of growth at 50 µg/mL in test [1] turned out to be 26.6%. Moreover, at 50 µg/mL the inhibition in test [4] was 11.8%.

Turning to `CCOC(=O)C1=C(NC2CCC2)C(=O)N(C2CCC2)C1C(=O)OCC` (stereo not drawn), in test [1], the inhibition of growth at 50 µg/mL was found to be 40.9%. In test [4], this compound registered an inhibition at 50 µg/mL of 41.3%.
